Screens as filed in PubChem.
Only some compounds are listed: those with a hit (about 2.6% of all), similar ones and a draw of the others.
Xi reactivation: activators of X-chromosome reactivation in mouse fibroblasts | XiGFP mouse fibroblasts, % GFP-positive cells imaging, 3 d; cells co-treated with 5-aza-dC sensitizer; scaled so ellipticine positive control = 100% | activation, % at 7.58 µM | 360,000 tested, 0.055% active;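 active = mean normalized replicate activation at least 10% and every replicate at or above 10%; inconclusive = only one of the two criteria met; inactive = mean below 10% and not all replicates reach 10%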
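System: XiGFP fibroblasts, SV40-immortalized. Medium: DMEM plus 5-aza-dC sensitizer. Doses: single point. Timing: 3 d treatment, 15 min room-temperature fixation. Control set: ellipticine 6 µM.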
Wnt bcat act: activators of Wnt/beta-catenin signaling; 300,000 tested, 1.2% active; Wnt/beta-catenin reporter cell assay, activator, plate reader; activation, % at 9.35 µM; in the data active = activation above about 30%, passing the limit was not always enough; inconclusive = no clear call, values can overlap the other calls
Vif imaging: inhibitors of HIV Vif | HEK293T cells, Vif self-association by quenched fluorescence, imaging, 24 h | inhibition, % at 7.49 µM | 340,000 tested, 0.35% active | AID 602346; in the data active = inhibition above about 50%, passing the limit was not always enough; inconclusive = no clear call, values can overlap the other calls; inactive = below about 31%
esBAF inh: blocks esBAF chromatin remodeling in mouse ES cells; AID 602393; Bmi1-luciferase knock-in reporter, 24 h; 100% = twice the neutral-well signal; 350,000 tested, 2% active; reporter increase, % at 12.5 µM; in the data active = activation above about 40%; inconclusive = no clear call, values can overlap the other calls;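 also: a rise in the Bmi1 reporter signal indicates esBAF inhibition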
MITF TRPM1 HTS: activators of MITF-driven TRPM1 promoter activity in SK-MEL-5 cells | SK-MEL-5 TRPM1-promoter luciferase, 24 h; % of positive control, neutral wells = 0 | activation, % at 12.5 µM | 300,000 tested, 0.75% active | AID 588334;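 active = mean activation of at least 80% with every replicate also reaching 80%; inconclusive = mean reaches 80% but some replicate falls short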
Numbers stand for hits.

How did CN1C(=O)c2cc(NC(=O)c3cccc(F)c3)ccc2OC[C@@H]2O[C@@H](CC(=O)N3CCc4ccccc4C3)CC[C@@H]21 do in these assays?
Xi reactivation: inactive; esBAF inh: inactive

How did CC(C)C1Oc2ccccc2C(=O)N(CC(=O)c2ccc3c(c2)OCCO3)C1=O (configuration not stated) do in these assays?
Xi reactivation: inactive; Wnt bcat act: 33; Vif imaging: inactive; esBAF inh: 71; MITF TRPM1 HTS: inactive

What do the screens show for `O=[N+]([O-])c1cccc(/C=C/c2ccc3cccc(O)c3n2)c1`?
Xi reactivation: inactive; Wnt bcat act: inactive; Vif imaging: inactive; esBAF inh: inactive; MITF TRPM1 HTS: inactive

How did COc1ccc(-c2nc(-c3ccncc3)no2)cc1OC do in these assays?
Vif imaging: inconclusive; esBAF inh: 63

Results for O=C(Nc1nnc(Cc2ccccc2)s1)c1cccs1 ?
Vif imaging: inactive; esBAF inh: 44; MITF TRPM1 HTS: inactive

How did COc1ccc(/C=C/c2nnc(NC(C)=O)s2)cc1 do in these assays?
Xi reactivation: inactive; Wnt bcat act: 37; Vif imaging: inactive; esBAF inh: inactive

Results for COc1ccccc1OCC(=O)Nc1nnc(C2CCCC2)s1 ?
Xi reactivation: inactive; Wnt bcat act: inactive; Vif imaging: inactive; esBAF inh: inactive; MITF TRPM1 HTS: inactive

What do the screens show for `CCCC#Cc1cnc2c(c1)C(=O)N([C@H](C)CO)C[C@@H](C)[C@@H](CN(C)C(=O)Nc1ccc(OC)cc1)O2`?
Xi reactivation: inactive; esBAF inh: inactive

How did CC(C)c1[nH]nc2c1C(C1C=CCCC1)C(C#N)=C(N)O2 (configuration not stated) do in these assays?
Xi reactivation: inactive; Wnt bcat act: 46; Vif imaging: inactive; MITF TRPM1 HTS: inactive

What do the screens show for `C[C@@H]1CN([C@@H](C)CO)C(=O)c2ccccc2-c2ccccc2CO[C@@H]1CN(C)S(=O)(=O)c1cccc(F)c1`?
Xi reactivation: inactive; esBAF inh: inactive

Results for Nc1[nH]c2cc([N+](=O)[O-])ccc2c1-c1ccccn1 ?
Xi reactivation: 100.4; Wnt bcat act: inactive; Vif imaging: inactive; esBAF inh: inactive; MITF TRPM1 HTS: inactive

What do the screens show for `CCNC(=O)C[C@@H]1CC[C@@H]2[C@H](COC[C@@H](O)CN2C(=O)Nc2ccc(Cl)c(Cl)c2)O1`?
Xi reactivation: inactive; esBAF inh: inactive

Results for Cc1[nH]c2ccccc2c1C(=O)C(=O)Nc1ccc2c(c1)OCO2 ?
Xi reactivation: inactive; Wnt bcat act: inactive; Vif imaging: inactive; esBAF inh: 52; MITF TRPM1 HTS: inactive

What do the screens show for `O=C(c1ccccc1)N1CC(=O)N2[C@H](CO)[C@H](c3ccc(/C=C/c4ccccc4)cc3)[C@H]2C1`?
Xi reactivation: inactive

How did CC(C)[C@@H](CO)NC(=O)c1ccc2c3n(nc2c1)-c1ccccc1CO3 do in these assays?
Xi reactivation: inactive; Wnt bcat act: inactive; Vif imaging: inactive; esBAF inh: inactive; MITF TRPM1 HTS: inactive

What do the screens show for `COc1cc(C(=O)NC2CC3CCCC(C2)N3Cc2ccccc2)cc(OC)c1OC` (configuration not stated)?
Xi reactivation: inactive; Wnt bcat act: inactive; Vif imaging: inactive; esBAF inh: inactive; MITF TRPM1 HTS: inactive

How did COc1ccc(C(=O)NN=C2CCCC2)cc1 do in these assays?
Xi reactivation: inactive; Wnt bcat act: inactive; Vif imaging: inactive; esBAF inh: 45.3

How did CC(C)Oc1cccc(-c2cc(C(=O)N3CCN(c4ncccn4)CC3)c3ccccc3n2)c1 do in these assays?
Wnt bcat act: inactive; Vif imaging: inactive; esBAF inh: 59.6; MITF TRPM1 HTS: inactive

What do the screens show for `O=C(Nc1cccc(F)c1)N1CC(=O)N2[C@H](C1)[C@@H](c1ccc(-c3ccccc3F)cc1)[C@@H]2CO`?
Xi reactivation: inactive

Results for Cc1c([N+](=O)[O-])cc(S(=O)(=O)Nc2ccncc2)cc1[N+](=O)[O-] ?
Xi reactivation: inactive; Wnt bcat act: inactive; Vif imaging: 66; esBAF inh: inactive; MITF TRPM1 HTS: inactive

How did CCCC(=O)Nc1ccc2c(c1)C(=O)N(C)C[C@@H](OC)[C@@H](C)CN(C(C)=O)[C@H](C)CO2 do in these assays?
Xi reactivation: inactive; esBAF inh: inactive

Results for C[C@H](CO)N1C[C@H](C)[C@@H](CN(C)Cc2ccccc2)Oc2ccc(NC(=O)NC3CCCCC3)cc2CC1=O ?
Xi reactivation: inactive; esBAF inh: inactive
